Source: PubChem
Sampled rows, rich in hits. Any-hit rate of the full collection: about 2.3%.
ATG4B inh = ATG4B (human) cysteine protease inhibition | Q9Y4P1 | ATG4B cleavage of LC3-PLA2, NBD-HPC fluorescence, 1 h | inhibition, % at 8.33 µM | actives 0.51% (n = 340,000); in the data active = inhibition above about 40%
Target sequence (Q9Y4P1 whole entry, looked up): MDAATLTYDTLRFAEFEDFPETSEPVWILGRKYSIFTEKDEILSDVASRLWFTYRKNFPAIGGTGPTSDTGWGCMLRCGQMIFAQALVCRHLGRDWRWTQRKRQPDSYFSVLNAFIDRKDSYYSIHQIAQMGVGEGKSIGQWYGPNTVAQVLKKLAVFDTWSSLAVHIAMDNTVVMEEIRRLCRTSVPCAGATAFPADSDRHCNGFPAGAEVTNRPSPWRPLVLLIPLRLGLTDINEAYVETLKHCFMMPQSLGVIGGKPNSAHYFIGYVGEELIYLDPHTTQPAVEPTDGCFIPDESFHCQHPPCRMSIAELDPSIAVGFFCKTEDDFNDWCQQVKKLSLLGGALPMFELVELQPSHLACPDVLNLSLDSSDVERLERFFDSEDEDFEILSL
SR-BI DiI inh = inhibitors of mouse SR-BI mediated HDL lipid uptake. Q61009. ldlA[mSR-BI] CHO cells, DiI-HDL uptake fluorescence, 3 h. inhibition, % at 12.5 µM. actives 0.96% (n = 320,000). AID 488896;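 active = mean replicate inhibition of at least 70% and a set share of replicates each scoring 70 or more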;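 also: 0% = median of neutral control wells and 100% = median of positive control wells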
SR-BI DiI-HDL act = activators of SR-BI mediated HDL lipid uptake; CHO ldlA[mSR-BI] cells, DiI-HDL uptake fluorescence, 3 h; 100 = double the neutral-control signal; actives 0.096% (n = 320,000); activation, % at 12.5 µM;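 active = mean replicate activation of at least 60% and every replicate at or above 60%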;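 also: 0% = median plate neutral-control signal and 100% = twice that signal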
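system = CHO ldlA[mSR-BI] cells, LDL receptor-null, SR-BI overexpressing | medium = Ham's F12 with 0.5% BSA, HEPES 25 mM, pH 7.4 | probe or stimulus = DiI-HDL 10 µg/mL | compound dosing = single-point compound dose | incubation = compound exposure 3 h, 37 °C | technique = DiI fluorescence, bottom read | read-out = cell-associated DiI fluorescence as measure of HDL uptake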
CAL PDZ FP-1 = blocks peptide binding to the human CAL PDZ domain | purified CAL PDZ, TMR-peptide fluorescence polarization, 1 h | inhibition, % at 24.9 µM | actives 0.92% (n = 300,000);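 active = mean inhibition of at least 30% with at least half of replicates also reaching 30%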;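 also: 0% = DMSO neutral control and 100% = excess unlabeled competitor peptide PRC23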
CAL PDZ FP-2 = human CAL PDZ-peptide interaction inhibition | Q9HD26 | purified CAL PDZ, TMR-peptide fluorescence polarization, 1 h | inhibition, % at 20 µM | actives 0.02% (n = 330,000);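 active = highest replicate inhibition of at least 40%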;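 also: plate controls were DMSO neutral control wells for no effect and unlabeled competitor peptide control wells for full effect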
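material = purified tagged CAL PDZ domain construct (CerCALP) | compound dosing = 20 µM, one dose | times = 1 h at RT | measured by = fluorescence polarization from S- and P-plane intensities, G-factor corrected | read-out = inhibition from polarization loss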
* = called active by the depositor; ? = inconclusive; · = no result shown; + = active, no number; ! = repeats disagree.

SMILES | ATG4B inh | SR-BI DiI inh | SR-BI DiI-HDL act | CAL PDZ FP-1 | CAL PDZ FP-2
CC(=O)CC1(O)C(=O)N(Cc2ccccc2)c2ccccc21 (stereo not given) | -8.0 | -12.6 | · | 0.5 | -1.3
O=C(COC(=O)C1=COCCO1)NC1CCCCC1 | 3.0 | -28.6 | 28.6 | · | -0.1
COc1ccc(Cl)cc1NCCC(O)c1ccc(F)cc1 (stereo not given) | 9.6 | 34.5 | -34.5 | -4.6 | 0.4
COc1cc(NC(=O)c2cccc(Cl)c2)ccc1NC(=O)c1cccs1 | -16.9 | 74.8* | -74.8 | -0.5 | -2.6
CCCC(=O)Nc1nc(C)c(-c2csc(Nc3ccccc3C)n2)s1 | 14.5 | 28.5 | -28.5 | -5.3 | -1.1
COc1ccc(Cl)cc1NC(=O)c1cc(C)no1 | -3.8 | 27.0 | -27.0 | 2.6 | -2.1
Cc1nc(CN(C)C(=O)c2ccccc2OC2CCN(S(C)(=O)=O)CC2)cs1 | -12.2 | 12.2 | -12.2 | · | -0.6
CCn1ncc(/C=N/N=C2\CCC3C4CCc5cc(O)ccc5C4CCC23C)c1C (stereo not given) | -21.5 | 35.3 | -35.3 | 46.5* | 0.0
CCOc1cc(CNc2ccccc2)cc(Br)c1OCc1ccc(F)cc1 | 8.9 | 73.7* | -73.7 | -4.0 | -1.0
Cc1ccccc1C(=O)N1CCN(c2ccc(NC(=O)c3cccc(OC(C)C)c3)cc2)CC1 | -4.3 | 73.8* | -73.8 | 9.8 | -1.6
Cc1ccc(N2CC(c3nc4ccccc4n3C)CC2=O)cc1 (stereo not given) | -11.8 | 2.8 | -2.8 | 30.5* | -2.0
CCN1/C(=C\c2ccc3cc(C)ccc3[n+]2CC)Sc2cc(C)c(C)cc21 | 8.4 | 85.1* | -85.1 | -2.7 | 2.7
NS(=O)(=O)c1ccc(CCNC(=O)CNC(=O)c2ccccc2F)cc1 | 7.2 | · | · | -0.1 | -1.9
C(=N\Nc1nc(N2CCCCC2)nc(N2CCCCC2)n1)/c1c[nH]c2ccccc12 | -5.3 | 64.3 | -64.3 | -2.4 | -1.5
COc1ccc(Br)cc1/C=N/NC(=O)c1cccnc1 | 2.5 | 33.5 | -33.5 | 0.6 | -1.3
CCCCCC(=O)Nc1nc(C)c(-c2csc(Nc3ccccc3OC)n2)s1 | 4.1 | 32.7 | -32.7 | -1.2 | 0.1
Oc1ccccc1C=NNC(=S)Nc1ccc(F)cc1 | 4.1 | 100.8* | -100.8 | -1.4 | -2.9
CC(=O)c1cccc(NC(=O)CN2CCc3cc4c(cc3C2C)OCCCO4)c1 (stereo not given) | -6.2 | 42.7 | -42.7 | -3.9 | -0.4
COc1ccc(C(CC(=O)O)NC(=O)c2ccccc2[N+](=O)[O-])cc1 (stereo not given) | 4.2 | · | · | 31.4* | -0.5
O=[N+]([O-])c1cccc(S(=O)(=O)Nc2ccc3cn[nH]c3c2)c1 | -8.1 | -2.0 | 2.0 | + | -0.2
COc1ccccc1N(CC(=O)N1CCN(c2ccccc2)CC1)S(=O)(=O)c1ccc(C)cc1 | -3.3 | -6.7 | 6.7 | 65.5* | -0.6
CC1(C)CC2(CCO1)C(Nc1ccccc1)=NC(=S)N2c1ccccc1 (stereo not given) | -7.4 | · | · | · | ·
COc1ccc(C(=O)COC(=O)/C=C/c2ccco2)cc1F | 2.6 | 2.8 | -2.8 | 64.5* | -1.0
O=Cc1ccc(Sc2nnc(-c3ccccc3)o2)c([N+](=O)[O-])c1 | 48.6* | -16.2 | 16.2 | 0.3 | -0.5
Cc1cc(C)cc(NC(=O)N(CCC#N)Cc2cccs2)c1 | 2.1 | 11.2 | -11.2 | -1.4 | 0.9
SMILES | ATG4B inh | SR-BI DiI inh | SR-BI DiI-HDL act | CAL PDZ FP-1 | CAL PDZ FP-2
COC(=O)c1ccc(Cn2cc([N+](=O)[O-])cn2)cc1 | 1.1 | -5.7 | 5.7 | 68.4* | 0.7
O=C(Nc1nc(-c2cc3ccccc3oc2=O)cs1)c1ccco1 | -7.0 | -17.3 | 17.3 | 1.3 | -0.7
CCOC(=O)C1=C(C)NC(=O)C(C#N)C1c1ccco1 (stereo not given) | -5.6 | -60.9 | 60.9* | -2.8 | -0.5
CCOc1cc(N2CCOCC2)c(OCC)cc1NC(=O)c1cc(C)cc(C)c1 | -8.5 | ? | -73.1 | 76.1* | 0.6
CC(C)(C)c1cc(C(=O)N/N=C/c2cc3c(cc2Br)OCO3)n[nH]1 | 0.2 | 76.7* | -76.7 | -1.0 | -1.7
Cc1cc(C)cc(N(CC(=O)NC2CCC(C)CC2)S(=O)(=O)c2c(C)[nH]c(=O)[nH]c2=O)c1 (stereo not given) | -12.6 | · | · | 3.2 | -0.4
Cc1[nH]c2ccccc2c1N=Nc1ccccc1F | -1.6 | 34.9 | -34.9 | · | 0.4
